{
  "source": "ChEMBL document CHEMBL4382263",
  "about": "“Spirostaphylotrichin X from a Marine-Derived Fungus as an Anti-influenza Agent Targeting RNA Polymerase PB2” (J Nat Prod, 2018)",
  "system": "Influenza A virus",
  "assay": "Antiviral activity against Influenza A virus H5N1 pseudovirus harboring IAV (A/Thailand/Kan353/2004(H5N1))-HA/IAV (A/Thailand/Kan353/2004(H5N1))-NA/HIV core plasmids infected in MDCK cells assessed as pseudovirus neutralization incubated for 30 mins with virus followed by viral infection and measured after 48 hrs by luciferase reporter gene assay",
  "format": "functional, organism-based",
  "outline": "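Pseudovirus incubated with varying compound concentrations for 30 min at 37 °C, then added to MDCK cells for 48 h. Lysates read for luciferase activity; VSV-G pseudovirus run as control.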",
  "note": "Active and inactive are the calls of the source. The calls are words filed in the database; no cut-off is given here.",
  "data": [
    {"smiles": "CC/C=C1/C=CC(=O)[C@@H](O)[C@]12C(=O)N(OC)[C@@](C)(OC)[C@@H]2O", "values": [
      {"measurement": "Activity", "value": "inactive"}
    ]}
  ]
}
